Measured values published in ChEMBL document CHEMBL2407028, “Discovery of novel oxazolidinedione derivatives as potent and selective mineralocorticoid receptor antagonists” (Bioorg Med Chem Lett, 2013).

Legend:
Estrogen receptor beta = Estrogen receptor beta (Homo sapiens, UniProt Q92731); assay: Agonist activity at estrogen receptor beta (unknown origin) by NH Pro assay
Rattus norvegicus = assay: Dose normalized AUC in rat at 1 mg/kg, po; assay type: ADME, organism-based; set-up: dose 1 mg/kg, route oral; settings: in vivo
Procedure, shortened: (§1)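 Rats dosed at 1 mg/kg iv (n = 2) or 1 mg/kg po (n = 3), formulated at 1 mg/mL in PEG 200:water (70:30). Blood concentrations measured by LC/MS/MS after protein precipitation with acetonitrile.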

[1] = Cmax in rat at 1 mg/kg, iv and 1 mg/lg, po; assay type: ADME, organism-based; set-up: dose 1 mg/kg, route oral; settings: in vivo; procedure, shortened: as §1
Glucocorticoid receptor = target: T1, Glucocorticoid receptor (Homo sapiens, UniProt P04150); assay: Antagonist activity at glucocorticoid receptor (unknown origin) by NH Pro assay
T1 sequence (P04150 whole entry): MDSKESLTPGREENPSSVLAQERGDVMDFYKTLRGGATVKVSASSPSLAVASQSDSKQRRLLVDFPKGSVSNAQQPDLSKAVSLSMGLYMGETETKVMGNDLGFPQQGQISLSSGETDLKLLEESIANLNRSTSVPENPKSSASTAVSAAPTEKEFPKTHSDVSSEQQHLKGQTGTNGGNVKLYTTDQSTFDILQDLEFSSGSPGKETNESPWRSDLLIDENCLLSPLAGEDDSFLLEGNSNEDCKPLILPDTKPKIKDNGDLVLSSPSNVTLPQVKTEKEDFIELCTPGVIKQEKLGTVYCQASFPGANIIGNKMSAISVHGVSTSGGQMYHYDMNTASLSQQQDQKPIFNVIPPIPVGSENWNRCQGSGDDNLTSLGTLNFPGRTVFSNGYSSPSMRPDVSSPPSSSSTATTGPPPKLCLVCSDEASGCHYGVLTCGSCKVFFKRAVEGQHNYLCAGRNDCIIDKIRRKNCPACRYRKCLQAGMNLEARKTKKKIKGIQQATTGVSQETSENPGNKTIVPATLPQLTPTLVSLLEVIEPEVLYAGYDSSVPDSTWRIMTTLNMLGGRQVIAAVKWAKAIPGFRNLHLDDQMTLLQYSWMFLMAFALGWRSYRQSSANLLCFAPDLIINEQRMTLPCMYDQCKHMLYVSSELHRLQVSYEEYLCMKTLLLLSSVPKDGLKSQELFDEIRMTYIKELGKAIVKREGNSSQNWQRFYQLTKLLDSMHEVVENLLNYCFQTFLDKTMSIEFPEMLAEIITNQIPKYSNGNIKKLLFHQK

[2] = Oral bioavailability in rat at 1 mg/kg; assay type: ADME, organism-based; settings: in vivo; procedure, shortened: as §1
Androgen receptor [3] = target: T2, Androgen receptor (Homo sapiens, UniProt P10275); assay: Agonist activity at androgen receptor (unknown origin) by NH Pro assay
T2 sequence (P10275 whole entry): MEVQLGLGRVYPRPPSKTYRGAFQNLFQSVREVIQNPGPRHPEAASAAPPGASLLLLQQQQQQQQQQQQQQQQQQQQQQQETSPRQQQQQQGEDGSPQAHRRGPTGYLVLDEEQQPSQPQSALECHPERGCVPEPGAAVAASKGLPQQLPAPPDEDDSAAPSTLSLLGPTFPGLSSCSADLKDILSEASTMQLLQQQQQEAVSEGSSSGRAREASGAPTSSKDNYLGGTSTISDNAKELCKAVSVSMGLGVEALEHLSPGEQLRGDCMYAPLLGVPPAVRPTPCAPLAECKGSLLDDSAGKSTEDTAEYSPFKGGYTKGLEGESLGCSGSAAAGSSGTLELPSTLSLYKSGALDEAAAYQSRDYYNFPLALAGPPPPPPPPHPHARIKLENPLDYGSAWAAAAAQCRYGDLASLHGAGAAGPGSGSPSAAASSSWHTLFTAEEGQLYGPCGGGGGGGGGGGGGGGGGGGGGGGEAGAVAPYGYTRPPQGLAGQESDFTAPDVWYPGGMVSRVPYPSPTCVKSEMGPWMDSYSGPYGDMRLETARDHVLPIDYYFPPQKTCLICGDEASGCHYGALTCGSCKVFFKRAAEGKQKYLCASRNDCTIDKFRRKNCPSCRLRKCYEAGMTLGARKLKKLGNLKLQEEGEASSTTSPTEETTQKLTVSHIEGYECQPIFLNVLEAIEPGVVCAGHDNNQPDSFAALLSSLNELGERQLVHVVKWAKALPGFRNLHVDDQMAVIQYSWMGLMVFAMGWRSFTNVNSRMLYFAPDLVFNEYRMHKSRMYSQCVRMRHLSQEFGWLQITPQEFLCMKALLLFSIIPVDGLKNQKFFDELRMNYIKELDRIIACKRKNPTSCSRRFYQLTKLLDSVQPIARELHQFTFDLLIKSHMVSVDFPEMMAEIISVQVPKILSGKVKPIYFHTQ

Androgen receptor [4] = target: T2, Androgen receptor; assay: Antagonist activity at androgen receptor (unknown origin) by NH Pro assay

Chain of Estrogen receptor beta (Q92731 whole entry): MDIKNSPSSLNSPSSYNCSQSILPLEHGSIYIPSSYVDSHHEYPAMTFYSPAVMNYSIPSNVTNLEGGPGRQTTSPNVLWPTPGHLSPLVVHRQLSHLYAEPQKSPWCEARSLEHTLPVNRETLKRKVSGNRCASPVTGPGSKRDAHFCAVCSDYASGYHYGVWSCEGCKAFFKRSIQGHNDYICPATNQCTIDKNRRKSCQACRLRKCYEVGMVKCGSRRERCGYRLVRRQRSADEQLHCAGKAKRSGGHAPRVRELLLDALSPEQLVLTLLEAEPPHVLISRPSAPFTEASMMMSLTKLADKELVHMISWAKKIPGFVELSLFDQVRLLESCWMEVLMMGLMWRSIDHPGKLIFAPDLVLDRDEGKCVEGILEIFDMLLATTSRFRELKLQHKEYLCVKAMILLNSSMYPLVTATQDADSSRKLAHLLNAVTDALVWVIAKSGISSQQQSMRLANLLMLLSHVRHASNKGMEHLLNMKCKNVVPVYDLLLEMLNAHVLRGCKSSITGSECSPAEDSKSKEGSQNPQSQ

| EC50 (Estrogen receptor beta) | AUC/dose (Rattus norvegicus) | Cmax [1] | IC50 (Glucocorticoid receptor) | bioavailability [2] | EC50 (Androgen receptor [3]) | IC50 (Androgen receptor [4]) | SMILES |
| --- | --- | --- | --- | --- | --- | --- | --- |
| > 20 µM | 0.24 µM·kg·h/mg | 98 nM | > 20 µM | 28% | > 20 µM | 12 µM | COc1cc(CNC(=O)[C@@]2(Cc3ccccc3)OC(=O)N([C@@H]3CCc4ccccc43)C2=O)cc(OC)c1 |
| > 20 µM | 0.24 µM·kg·h/mg | 120 nM | 11 µM | 63% | > 20 µM | > 20 µM | C[C@H](c1ccc(F)cc1)N1C(=O)O[C@](Cc2ccc(F)cc2)(C(=O)NCc2ccc(Cl)c(Cl)c2)C1=O |
